From article PMC6545551 (ACS Omega, 2019) come the findings set out here.

For orientation: IC50 means the point on the concentration scale where inhibition reaches its midpoint. A higher IC50 goes with lower potency. Broadly, the half-life is the time needed for the level to fall by half in the phase considered. Higher therefore signals slow loss. Broadly, the fraction unbound is the share of the substance not bound to proteins or other matrix. Read a low fraction unbound as extensive binding.

Like-named read-outs stand apart in the source and are kept apart here.

In series [1] the target is T1, ovine COX-1 (Ovis aries, UniProt P05979).
T1 sequence (P05979 25-600): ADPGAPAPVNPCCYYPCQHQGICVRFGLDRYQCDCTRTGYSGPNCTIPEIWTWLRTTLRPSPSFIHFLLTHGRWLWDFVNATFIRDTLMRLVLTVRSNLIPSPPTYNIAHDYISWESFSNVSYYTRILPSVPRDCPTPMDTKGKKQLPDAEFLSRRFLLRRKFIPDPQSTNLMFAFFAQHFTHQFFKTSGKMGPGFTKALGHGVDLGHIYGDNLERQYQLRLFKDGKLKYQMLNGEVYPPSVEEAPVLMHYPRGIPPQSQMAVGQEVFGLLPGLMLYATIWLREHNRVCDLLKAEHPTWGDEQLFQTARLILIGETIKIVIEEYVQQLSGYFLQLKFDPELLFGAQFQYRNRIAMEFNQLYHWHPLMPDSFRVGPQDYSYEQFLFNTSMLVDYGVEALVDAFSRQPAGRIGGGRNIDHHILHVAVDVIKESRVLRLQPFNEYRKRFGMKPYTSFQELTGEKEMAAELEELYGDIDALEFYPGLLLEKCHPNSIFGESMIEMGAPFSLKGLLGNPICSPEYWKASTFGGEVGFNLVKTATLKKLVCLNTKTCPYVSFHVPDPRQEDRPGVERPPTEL
The experiment in a line: Inhibition of purified ovine COX-1. In kind it is biochemical.

For series [2], the target named is T2, COX-2 in 1483 HNSCC cells (Homo sapiens, UniProt P35354).
T2 sequence (P35354 18-604): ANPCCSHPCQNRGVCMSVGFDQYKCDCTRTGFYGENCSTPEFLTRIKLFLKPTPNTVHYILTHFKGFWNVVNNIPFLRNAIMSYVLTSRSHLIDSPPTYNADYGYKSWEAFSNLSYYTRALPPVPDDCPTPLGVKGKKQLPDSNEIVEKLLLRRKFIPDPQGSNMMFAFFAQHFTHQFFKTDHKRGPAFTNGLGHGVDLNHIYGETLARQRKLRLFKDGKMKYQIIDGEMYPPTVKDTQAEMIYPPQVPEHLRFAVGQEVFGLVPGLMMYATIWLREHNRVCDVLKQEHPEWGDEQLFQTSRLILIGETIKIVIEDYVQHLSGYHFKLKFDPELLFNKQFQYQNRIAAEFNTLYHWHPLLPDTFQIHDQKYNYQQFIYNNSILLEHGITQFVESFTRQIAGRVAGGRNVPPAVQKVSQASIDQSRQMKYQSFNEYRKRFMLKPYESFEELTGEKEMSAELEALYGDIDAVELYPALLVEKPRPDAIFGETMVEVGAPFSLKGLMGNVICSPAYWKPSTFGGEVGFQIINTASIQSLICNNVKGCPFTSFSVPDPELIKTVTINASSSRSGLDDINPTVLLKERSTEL
The experiment in a line: Inhibition of COX-2 in intact 1483 HNSCC cells. In kind it is cell-based.

The target in series [3] is COX-1 in OVCAR3 cells (Homo sapiens, UniProt P23219). The series is described as follows: Inhibition of COX-1 in intact OVCAR3 cells. In kind it is cell-based.
Chain of COX-1 in OVCAR3 cells (P23219 24-599): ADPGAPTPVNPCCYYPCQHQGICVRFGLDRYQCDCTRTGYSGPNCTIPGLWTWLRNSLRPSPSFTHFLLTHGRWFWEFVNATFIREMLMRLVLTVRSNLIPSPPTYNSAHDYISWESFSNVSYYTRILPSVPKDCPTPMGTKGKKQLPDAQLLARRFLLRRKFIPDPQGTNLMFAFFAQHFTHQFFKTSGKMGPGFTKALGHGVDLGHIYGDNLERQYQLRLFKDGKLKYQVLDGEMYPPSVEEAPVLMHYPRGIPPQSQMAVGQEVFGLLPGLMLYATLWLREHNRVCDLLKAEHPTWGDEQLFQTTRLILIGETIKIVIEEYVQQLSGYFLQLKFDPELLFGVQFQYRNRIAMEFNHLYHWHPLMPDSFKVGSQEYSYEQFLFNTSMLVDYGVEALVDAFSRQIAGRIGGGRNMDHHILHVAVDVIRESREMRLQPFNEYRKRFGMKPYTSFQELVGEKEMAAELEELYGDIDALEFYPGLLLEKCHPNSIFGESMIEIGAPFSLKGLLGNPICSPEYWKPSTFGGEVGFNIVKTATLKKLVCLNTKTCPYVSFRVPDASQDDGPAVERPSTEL
Series [4] addresses T3, mouse COX-2 (Mus musculus, UniProt Q05769).
T3 sequence (Q05769 18-604): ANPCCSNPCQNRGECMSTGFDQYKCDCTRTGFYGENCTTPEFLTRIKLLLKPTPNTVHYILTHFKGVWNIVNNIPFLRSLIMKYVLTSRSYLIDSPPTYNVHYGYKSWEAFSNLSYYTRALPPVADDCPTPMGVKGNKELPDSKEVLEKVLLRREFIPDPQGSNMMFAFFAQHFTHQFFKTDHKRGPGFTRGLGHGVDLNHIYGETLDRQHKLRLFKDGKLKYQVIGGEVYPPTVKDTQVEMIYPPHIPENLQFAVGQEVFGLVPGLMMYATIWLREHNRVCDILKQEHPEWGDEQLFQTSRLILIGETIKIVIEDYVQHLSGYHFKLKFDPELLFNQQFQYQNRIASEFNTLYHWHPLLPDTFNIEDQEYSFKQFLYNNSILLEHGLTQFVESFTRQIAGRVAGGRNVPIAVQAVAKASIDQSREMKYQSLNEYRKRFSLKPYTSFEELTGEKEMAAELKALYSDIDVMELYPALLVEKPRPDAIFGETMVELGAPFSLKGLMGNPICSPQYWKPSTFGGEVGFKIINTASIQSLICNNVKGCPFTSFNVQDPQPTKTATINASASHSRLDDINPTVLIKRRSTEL
The series is described as follows: Inhibition of purified COX-2. In kind it is biochemical.

Series [5] can be described thus: In vivo plasma half-life of FDF in mice. Particulars: male, CD-1, mouse, ip, 10 mg/kg.
Series [6] can be described thus: Plasma protein binding, dog plasma. In kind it is in vitro ADME. An outline of the steps:
(§1)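 Equilibrium dialysis in a high-throughput micro-equilibrium device, with test compound incubated in mouse, dog or human plasma at 37 °C. Samples were taken at 0 and 4.5 h and quantified by fast-gradient LC–MS/MS. Unbound fraction was calculated as buffer-side concentration divided by protein-side concentration. Recovery was the summed buffer and protein chamber concentrations relative to the 0 h concentration.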

Series [7] is described as follows: Plasma protein binding, free fraction across species. In kind it is in vitro ADME. Particulars: mouse, dog, human. The method, boiled down:
as §1

The nature of series [8]: Plasma protein binding, mouse plasma. In kind it is in vitro ADME. An outline of the steps: as §1
Series [9] is described as follows: In vivo biodistribution and defluorination of unlabeled FDF in C57BL/6 mice. The arrangement: species or system mouse. Particulars: 10 mg/kg i.p., 60 min. An outline of the steps: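 Male C57BL/6 mice (30 g, three per group) received unlabeled test compound at 10 mg/kg i.p. "at 10 min intervals." At 60 min, brain, lungs, heart, kidney, liver and muscle were taken, rinsed in cold PBS and frozen at −80 °C. Tissues were homogenized in acetonitrile, extracts dried and reconstituted in methanol/water. Quantitation was by C18 LC–MS/MS, SRM m/z 279 → 236, against a 1:1 methanol/water standard curve.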

A short description of series [10]: Plasma protein binding, human plasma. In kind it is in vitro ADME. The method, boiled down: as §1

As for `CC1(C)OC(=O)C(c2ccccc2)=C1c1ccccc1` [Compound 1, 5,5-Dimethyl-3,4-diphenylfuran-2(5H)-one], the IC50 in series [1] is 360 nM; in [2], greater than 5 µM; in series [3], 120 nM. Further, the “Inhibition of purified COX-2 (in words)” value in [4] (at concentrations up to 25 μM) is listed as “no inhibition”.
In [5], `Cc1ccc(C2=C(c3ccc(F)cc3)C(=O)OC2(C)C)cc1` [Compound 4, 3-(4-Fluorophenyl)-5,5-dimethyl-4-(p-tolyl)furan-2(5H)-one] had a half-life of 72 min. Also, the IC50 in series [1] is 140 nM; in series [2], greater than 5 µM; in series [3], 220 nM. Besides, the fraction unbound at 4.5 h in series [6] is roughly 0.01; in [7] it was 0.0099 to 0.025; in series [8] it was 0.025; in series [10], roughly 0.01. Further, in [9], the “Defluorinated metabolite in other organs” value is on record as “below the quantification limit”. Besides, the “Uptake in the kidney (average)” value in series [9] came out at 8.87 nmol/g tissue. The “Uptake in the liver (overall average)” value in series [9] was 0.61 nmol/g tissue.
`Cc1ccc(C2=C(c3ccccc3)C(=O)OC2(C)C)cc1` [Compound 2, 5,5-Dimethyl-3-phenyl-4-(p-tolyl)furan-2(5H)-one]: the IC50 in series [1] is 50 nM; in [2], greater than 5 µM; in [3], 490 nM.
In the same order, the values of `Cc1ccc(C2=C(c3ccc(I)cc3)C(=O)OC2(C)C)cc1` [Compound 6, 3-(4-Iodophenyl)-5,5-dimethyl-4-(p-tolyl)furan-2(5H)-one] are 40 nM, greater than 5 µM and 800 nM.
In the same order, the values of `Cc1ccc(C2=C(c3cccc(F)c3)C(=O)OC2(C)C)cc1` [Compound 5, 3-(3-Fluorophenyl)-5,5-dimethyl-4-(p-tolyl)furan-2(5H)-one] are 50 nM, greater than 5 µM and 130 nM.
Turning to `COc1ccc([I+]c2ccc(C3=C(c4ccc(C)cc4)C(C)(C)OC3=O)cc2)cc1.Cc1ccc(S(=O)(=O)[O-])cc1` [Compound 7, (4-(5,5-Dimethyl-2-oxo-4-(p-tolyl)-2,5-dihydrofuran-3-yl)phenyl)(4-methoxyphenyl)iodonium Tosylate], in series [1], the IC50 is greater than 25000 nM and the “Inhibition of purified COX-1 (in words)” value is listed as “failed to inhibit”. In series [2], the IC50 was greater than 5 µM and the “Inhibition of COX-2 in 1483 HNSCC cells (in words)” value was “inactive”. Moreover, in [3], the half-maximal inhibitory concentration (IC50) is greater than 5000 nM and the “Inhibition of COX-1 in intact OVCAR3 cells (in words)” value is “inactive”. The “Inhibition of purified COX-2 (in words)” value in [4] was “failed to inhibit”.
Regarding `CC1(C)OC(=O)C(c2ccc(F)cc2)=C1c1ccccc1` [Compound 3, 3-(4-Fluorophenyl)-5,5-dimethyl-4-phenylfuran-2(5H)-one], the IC50 in series [1] was 640 nM; in series [2], greater than 5 µM; in [3] it was 280 nM.
